Results: ChEMBL document CHEMBL1770130, “Design, synthesis, and in vivo characterization of a novel series of tetralin amino imidazoles as γ-secretase inhibitors: discovery of PF-3084014” (Bioorg Med Chem Lett, 2011)
Calls of active or inactive are those of the source. The rule behind the calls is not given here.

How the values were obtained:
[1] = Effect on gamma secretase-mediated notch processing in C57BL/6 mouse fetal thymic organ cultures assessed as reduction of B and T-cell populations after 45 mins by FACS analysis
Cavia porcellus [2] = test: Antialzheimer activity in sc dosed guinea pig assessed as reduction of total amyloid beta level in brain after 3 hrs by DELFIA-based ELISA; type: functional
Summary of the method: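 Guinea pigs dosed sc over a range of doses and brain Aβ1-X measured by DELFIA ELISA at 3 h; brain ED50 derived from the dose–response.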

Gamma-secretase [3] = test: Inhibition of gamma-secretase in human H4 cells expressing APP Swedish mutant assessed as inhibition of amyloid beta (1 to x) production by whole cell assay
Gamma-secretase [4] = test: Inhibition of gamma-secretase in human HeLa cells assessed as inhibition of amyloid beta (1 to 40) production by DELFIA-based immunoassay; type: cell-based
human MDR1 (P-gp) = test: Efflux ratio of permeability from basolateral to apical side to apical to basolateral side of MDCK cells expressing human MDR1; type: ADME, cell-based, Canis lupus familiaris; conditions: dog
Summary of the method: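 MDCK cells transfected with human P-glycoprotein (MDR1); efflux ratio calculated as B→A over A→B permeability.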

[5] = Ratio of EC50 for gamma secretase-mediated notch processing in C57BL/6 mouse fetal thymic organ cultures to plasma concentration observed at brain ED50 of total beta-amyloid level
Summary of the method: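 FTOC EC50 divided by the plasma concentration at the brain ED50. That plasma concentration was obtained by linear least-squares regression of dose against measured plasma concentration in guinea pigs.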

Cavia porcellus [6] = test: Antialzheimer activity in guinea pig assessed as reduction of total amyloid beta level in plasma at 7 to 32 mg/kg, sc administered 3 doses over 24 hrs measured after 3 hrs last post dose by DELFIA-based ELISA; type: functional, organism-based
Summary of the method: (§1)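 Guinea pigs dosed sc at 7 or 32 mg/kg three times over 24 h (0, 12, 24 h). Tissues collected 3 h after the final dose, and Aβ measured by DELFIA ELISA; compared with vehicle by one-way ANOVA and Dunnett's test.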

Cavia porcellus [7] = test: Antialzheimer activity in guinea pig assessed as reduction of total amyloid beta level in plasma at 10 mg/kg, sc after 24 hrs by DELFIA-based ELISA; type: functional, organism-based; parameters: dose 10 mg/kg
Summary of the method: (§2)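 Guinea pigs dosed once at 10 mg/kg sc, tissues sampled up to 24 h. Aβ1-X in brain, CSF and plasma measured by DELFIA ELISA and expressed as percentage of vehicle; one-way ANOVA with Dunnett's test versus vehicle, p<0.05.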

Cavia porcellus [8] = test: Antialzheimer activity in guinea pig assessed as reduction of total amyloid beta level in cerebral spinal fluid at 10 mg/kg, sc after 24 hrs by DELFIA-based ELISA; type: functional, organism-based; parameters: dose 10 mg/kg; summary of the method: as §2
[9] = Drug concentration in guinea pig brain at 3.2 mg/kg, sc; type: ADME, organism-based, Cavia porcellus; parameters: dose 3.2 mg/kg, route subcutaneous; conditions: in vivo
Summary of the method: (§3)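 Guinea pigs given a single 3.2 mg/kg sc dose; drug concentrations in plasma and brain determined at the 3 h sampling point.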

Cavia porcellus [10] = test: Antialzheimer activity in guinea pig assessed as reduction of total amyloid beta level in brain at 10 mg/kg, sc after 24 hrs by DELFIA-based ELISA; type: functional, organism-based; parameters: dose 10 mg/kg; summary of the method: as §2
[11] = Ratio of EC50 for gamma secretase-mediated notch processing in C57BL/6 mouse fetal thymic organ cultures to IC50 for APP by whole cell assay
Cavia porcellus [12] = test: Antialzheimer activity in guinea pig assessed as reduction of total amyloid beta level in brain at 10 mg/kg, sc after 3 to 10 hrs by DELFIA-based ELISA; type: functional, organism-based; parameters: dose 10 mg/kg
Summary of the method: (§4)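 Guinea pigs given a single sc dose (3.2–32 mg/kg); brain, CSF and plasma taken at 3 h for the dose–response, or at intervals of 3 to 24 h after 10 mg/kg for the time course. Aβ1-X, Aβ1-40 and Aβ1-42 measured by DELFIA ELISA. Data given as percentage of vehicle; one-way ANOVA with Dunnett's post-hoc versus vehicle, p<0.05.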

Cavia porcellus [13] = test: Antialzheimer activity in guinea pig assessed as reduction of total amyloid beta level in brain at 3.2 mg/kg, sc after 3 hrs by DELFIA-based ELISA; type: functional; parameters: scale not given: the % may be the effect or the level left; conditions: route subcutaneous; summary of the method: as §4
Cavia porcellus [14] = test: Antialzheimer activity in guinea pig assessed as reduction of total amyloid beta level in plasma at 3.2 mg/kg, sc after 3 hrs by DELFIA-based ELISA; type: functional; parameters: scale not given: the % may be the effect or the level left; conditions: route subcutaneous; summary of the method: as §4
Cavia porcellus [15] = test: Antialzheimer activity in guinea pig assessed as reduction of total amyloid beta level in cerebral spinal fluid at 3.2 mg/kg, sc after 3 hrs by DELFIA-based ELISA; type: functional; parameters: scale not given: the % may be the effect or the level left; conditions: route subcutaneous; summary of the method: as §4
Cavia porcellus [16] = test: Antialzheimer activity in guinea pig assessed as reduction of total amyloid beta level in brain at 7 to 32 mg/kg, sc administered 3 doses over 24 hrs measured after 3 hrs last post dose by DELFIA-based ELISA; type: functional, organism-based; summary of the method: as §1
Cavia porcellus [17] = test: Antialzheimer activity in guinea pig assessed as reduction of total amyloid beta level in plasma at 10 mg/kg, sc after 3 to 10 hrs by DELFIA-based ELISA; type: functional, organism-based; parameters: dose 10 mg/kg; summary of the method: as §4
Cavia porcellus [18] = test: Antialzheimer activity in guinea pig assessed as reduction of total amyloid beta level in cerebral spinal fluid at 10 mg/kg, sc after 3 to 10 hrs by DELFIA-based ELISA; type: functional, organism-based; parameters: dose 10 mg/kg; summary of the method: as §4
Cavia porcellus [19] = test: Reduction of marginal zone of B cell populations in guinea pig at 7 mg/kg, sc administered 3 doses over 24 hrs measured after 3 hrs last post dose by FACS analysis; type: organism-based; parameters: dose 7 mg/kg, route subcutaneous; conditions: in vivo
Summary of the method: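 Guinea pigs dosed sc at 7 mg/kg at 0, 12 and 24 h. Spleen marginal zone and whole-blood B cells counted by flow cytometry 3 h after the last dose.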

[20] = Plasma concentration in guinea pig at 3.2 mg/kg, sc; type: ADME, organism-based, Cavia porcellus; parameters: dose 3.2 mg/kg, route subcutaneous; conditions: in vivo; summary of the method: as §3

| SMILES | EC50 [1] | IC50 (Gamma-secretase [3]) | IC50 (Gamma-secretase [4]) | efflux ratio (human MDR1 (P-gp)) | ED50 (Cavia porcellus [2]) | also measured |
| --- | --- | --- | --- | --- | --- | --- |
| CCC[C@H](N[C@H]1CCc2cc(F)cc(F)c2C1)C(=O)Nc1cn(C(C)(C)CN(C)C)cn1 | 3010 nM | 4.6 nM |  |  | 16.1 mg/kg |  |
| CCC[C@H](NC1Cc2ccccc2C1)C(=O)Nc1cn(C(C)(C)CN2CCCC2)cn1 |  | 272 nM | 148 nM | 1.8 |  |  |
| CCC[C@H](N[C@H]1CCc2cc(F)cc(F)c2C1)C(=O)Nc1cn(C(C)(C)CN2CCCCC2)cn1 | 2560 nM | 3.3 nM |  |  | 4.1 mg/kg | Ratio [5]: 46.1 |
| CCC[C@H](NC1CCc2cc(F)ccc2C1)C(=O)Nc1cn(C(C)(C)CN2CCCC2)cn1 (mixture of isomers) |  | 19.5 nM | 19.3 nM | 1.8 |  |  |
| CCC[C@H](NCCC(C)C)C(=O)Nc1cn(C(C)(C)CN2CCCC2)cn1 |  | 3100 nM | > 10000 nM | 4.4 |  |  |
| CCC[C@H](NC1CCc2cccc(Cl)c2C1)C(=O)Nc1cn(C(C)(C)CN2CCCC2)cn1 (mixture of isomers) |  | 46.8 nM | 31 nM | 3.3 |  |  |
| CCC[C@H](N[C@H]1CCc2cc(F)cc(F)c2C1)C(=O)Nc1cn(C(C)(C)CNCC(C)(C)C)cn1 [NIROGACESTAT] | 1830 nM |  |  |  | 2.3 mg/kg |  |
| CCC[C@H](NC(=O)Cc1cc(F)cc(F)c1)C(=O)Nc1cn(C(C)(C)CNCC(C)(C)C)cn1 |  |  |  | 8.4 |  |  |
| CCC[C@H](NC1CCc2cc(F)cc(F)c2C1)C(=O)Nc1cn(C(C)(C)CN2CCCC2)cn1 (mixture of isomers) |  | 5.4 nM | 4.1 nM | 1.5 |  |  |
| CCC[C@H](NC1CCc2cc(Cl)ccc2C1)C(=O)Nc1cn(C(C)(C)CN2CCCC2)cn1 (mixture of isomers) |  | 12.4 nM | 8.9 nM | 1.3 |  |  |
| CCC[C@H](N[C@H]1CCc2cc(F)cc(F)c2C1)C(=O)Nc1cn(C(C)(C)CNC(C)C)cn1 | 6100 nM | 19.3 nM |  |  | 41.2 mg/kg | Ratio [5]: 3.5 |

More lines, in order of falling IC50 (Gamma-secretase [3]), values ahead:

| EC50 [1] | IC50 (Gamma-secretase [3]) | IC50 (Gamma-secretase [4]) | efflux ratio (human MDR1 (P-gp)) | SMILES | ED50 (Cavia porcellus [2]) | also measured |
| --- | --- | --- | --- | --- | --- | --- |
|  | 754 nM | 250 nM | 1.9 | CCC[C@H](NCCc1cc(F)cc(F)c1)C(=O)Nc1cn(C(C)(C)CN2CCCC2)cn1 |  |  |
|  | 480 nM | 499 nM | 1.8 | CCC[C@H](NCc1cc(F)cc(F)c1)C(=O)Nc1cn(C(C)(C)CN2CCCC2)cn1 |  |  |
|  | 310 nM | 6120 nM | 2.3 | CCC[C@H](NC(CC)CC)C(=O)Nc1cn(C(C)(C)CN2CCCC2)cn1 |  |  |
|  | 155 nM | 93.3 nM | 2.9 | CCC[C@H](NC1COc2ccccc2C1)C(=O)Nc1cn(C(C)(C)CN2CCCC2)cn1 (some centres undefined) |  |  |
|  | 53.9 nM | 85.7 nM | 2.2 | CCC[C@H](NC1CCc2ccccc2C1)C(=O)Nc1cn(C(C)(C)CN2CCCC2)cn1 (some centres undefined) |  |  |
| 1090 nM | 6.9 nM |  |  | CCC[C@H](N[C@H]1CCc2cc(F)cc(F)c2C1)C(=O)Nc1cn(C(C)(C)CN2CCOCC2)cn1 | 2.9 mg/kg | Ratio [5]: 16.3 |
| 5100 nM | 4.9 nM |  |  | CCC[C@H](N[C@H]1CCc2cc(F)cc(F)c2C1)C(=O)Nc1cn(C(C)(C)CNCC(F)(F)F)cn1 | 14.6 mg/kg | Ratio [5]: 37.7 |
| 3260 nM | 2.9 nM |  |  | CCC[C@H](N[C@H]1CCc2cc(F)cc(F)c2C1)C(=O)Nc1cn(C(C)(C)CN2CCCC2)cn1 | 9.9 mg/kg | Ratio [5]: 9.8; Activity (Cavia porcellus [6]): Active; Activity (Cavia porcellus [7]): inactive; Activity (Cavia porcellus [8]): inactive; Drug uptake [9]: 587 ng/mL; Activity (Cavia porcellus [10]): Active; Ratio [11]: > 500; Activity (Cavia porcellus [12]): Active; Activity (Cavia porcellus [13]): 33%; Activity (Cavia porcellus [14]): 30%; Activity (Cavia porcellus [15]): 31%; Activity (Cavia porcellus [16]): Active; Activity (Cavia porcellus [17]): Active; Activity (Cavia porcellus [18]): Active; Activity (Cavia porcellus [19]): Non-toxic; Cp [20]: 100 ng/mL |
